Bioassay records (PubChem)
A selection: hits, their analogues and other compounds. The true share with any hit is near 2.6%.
rCAG binder: molecules binding r(CAG) RNA repeats | AID 651821 | r(CAG) RNA repeat, TO-PRO-1 dye displacement fluorescence | hit rate 1.3% among 370,000 | inhibition, % at 3 µM;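 active means inhibition above the plate cutoff, the mean of all test compounds on that plate plus 3 SD, cut at about 35% in these data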;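 further: higher means more dye released from RNA so lower well fluorescence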
core dimer inh: HCV core protein dimerization inhibition. AID 1899. TR-FRET GST/Flag-core106 dimerization, 1536-well. inhibition, % at 5 µM. hit rate 0.33% among 300,000;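 active means inhibition above the mean of all tested compounds plus 3 SD, set per screening campaign, cut at about 45% in these data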
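System: GST/Flag-tagged HCV core106 proteins. Incubation: compound-protein-antibody incubation 4 h at 22.5 °C. Technique: HTRF with 340 nm excitation, 617/671 nm emission. Medium: KF-containing HEPES buffer, pH 7.45, DTT, CHAPS, BSA. Read-out: inhibition (%) from 671 over 617 nm ratio. Also added: Eu(K)-anti-GST 90 ng/mL plus XL665-anti-Flag 1 µg/mL.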
ABHD5-PLIN5 inh: ABHD5-PLIN5 protein interaction inhibition; Split G. princeps luciferase complementation, luminescence, 4 h; AID 602281; hit rate 0.78% among 360,000; inhibition, % at 4 µM; Q00G26+Q8WTS1;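 active means inhibition above the mean inhibition across every tested compound plus 3 SD, cut at about 22% in these data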
Target sequence (Q00G26 whole entry, looked up): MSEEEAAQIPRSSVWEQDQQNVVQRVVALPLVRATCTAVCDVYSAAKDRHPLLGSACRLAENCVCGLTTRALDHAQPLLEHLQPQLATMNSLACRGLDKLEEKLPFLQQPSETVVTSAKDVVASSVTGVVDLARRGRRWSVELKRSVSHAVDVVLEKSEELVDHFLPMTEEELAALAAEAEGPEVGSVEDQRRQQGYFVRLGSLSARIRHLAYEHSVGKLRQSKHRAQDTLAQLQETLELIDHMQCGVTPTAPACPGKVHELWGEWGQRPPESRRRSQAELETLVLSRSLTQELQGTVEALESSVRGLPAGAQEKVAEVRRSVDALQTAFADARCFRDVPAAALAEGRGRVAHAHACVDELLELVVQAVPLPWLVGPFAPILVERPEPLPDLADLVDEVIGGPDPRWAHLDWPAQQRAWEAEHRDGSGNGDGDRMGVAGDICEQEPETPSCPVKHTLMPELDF
Target sequence (Q8WTS1 whole entry, looked up): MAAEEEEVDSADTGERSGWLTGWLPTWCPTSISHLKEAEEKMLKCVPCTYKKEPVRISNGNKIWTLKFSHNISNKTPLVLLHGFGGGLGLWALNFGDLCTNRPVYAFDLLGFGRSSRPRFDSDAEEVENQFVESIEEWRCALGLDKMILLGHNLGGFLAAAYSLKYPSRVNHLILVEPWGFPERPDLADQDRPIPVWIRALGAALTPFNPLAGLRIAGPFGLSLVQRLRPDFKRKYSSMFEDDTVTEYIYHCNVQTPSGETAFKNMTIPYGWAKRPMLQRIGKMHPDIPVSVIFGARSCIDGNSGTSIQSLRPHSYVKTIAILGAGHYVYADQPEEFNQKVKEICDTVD
NadD inh: NadD (S. aureus) enzyme inhibition; purified NadD enzyme, colorimetric absorbance read-out; inhibition, % at 20 µM; hit rate 0.78% among 360,000; in the data active means inhibition above about 26%
NadD conf: confirmation of Staphylococcus aureus NadD inhibitors; shares compounds with NadD inh; purified S. aureus NadD, colorimetric enzyme assay; inhibition, % at 20 µM; hit rate 13% among 2,000; AID 624309; in the data active means inhibition mostly above about 42%, no sharp cut-off; inactive means mostly below about 42%
Each line names hits and unclear results; the compound was inactive in the other large screens (follow-up assays come after a bar, where shown).

COc1ccc(C2=C(C=Nc3c(C)n(C)n(-c4ccccc4)c3=O)C(c3ccccc3C)c3ccccc3O2)cc1OC (centres undefined)	NadD inh 34.4 | NadD conf inactive
COc1ccc(-c2ccc(-c3nc4c(c(=O)[nH]c(=O)n4Cc4ccccc4)n3C)o2)c([N+](=O)[O-])c1	NadD inh 52 | NadD conf inactive
Cc1ccc(C)c(NC(=O)C(OC(=O)c2ccc(NC(=O)CC#N)cc2)c2ccccc2)c1 (centres undefined)	NadD inh 37.0 | NadD conf 53.4
CCCN(CCC)S(=O)(=O)c1ccc(C(=O)NNc2nc(-c3ccccc3)c3cc(Br)ccc3n2)cc1	NadD inh 36 | NadD conf inactive
O=C(Nc1nc(-c2cccc([N+](=O)[O-])c2)cs1)c1cccc([N+](=O)[O-])c1C(=O)O	none
Cc1ccccc1NC(=O)NC1(C(=O)N2CCOCC2)CCCCC1	none
CC(=O)C1=C(C)N(Cc2ccc(F)cc2)C(=S)NC1c1cccc(Cl)c1 (centres undefined)	none (no result: core dimer inh, ABHD5-PLIN5 inh, NadD inh)
N#C/C(=C\c1c[nH]c2ccccc12)C(=O)Nc1ncc(Cc2ccc(Cl)cc2Cl)s1	NadD inh 38 | NadD conf inactive
COC(=O)[C@]12C[C@H](CC(=O)N3CCN(C(=O)c4ccco4)CC3)C(=O)N(Cc3ccc(Cl)cc3Cl)C1=C[C@H](COCc1ccccc1)O[C@@H]2C	none (no result: core dimer inh, ABHD5-PLIN5 inh, NadD inh)
COc1cccc(-c2nc(NCCN3CCOCC3)c3ccccc3n2)c1O	none
Oc1ccc(C[C@H]2CNC(=S)N2CC2CCCN2C[C@H](Cc2ccccc2)N2C[C@H](Cc3ccc(O)cc3)N(CCc3ccccc3)C2=S)cc1 (some centres undefined)	NadD inh 53 (no result: core dimer inh) | NadD conf 58
CCCc1cc(=O)oc2c(C)c(OCC(=O)N3CCC[C@@H]3C(=O)O)ccc12	none
O=C1NC[C@H](Cc2ccccc2)N(C[C@@H]2CCCN2C[C@H](Cc2ccc(O)cc2)N2C[C@H](Cc3ccccc3)N(CCc3ccccc3)C(=O)C2=O)C1=O	NadD inh 30.3 (no result: core dimer inh) | NadD conf inactive
CCOC(=O)Cn1c(=NC(=O)c2nc3ccccc3s2)sc2cc(S(N)(=O)=O)ccc21	none
O=C(CN1C(=O)c2ccccc2S1(=O)=O)Nc1ccccc1C(=O)NCc1ccco1	none
CC(=O)c1cccc(CN2CCCC(C(=O)Nc3ccc(-c4ccco4)cc3)C2)c1 (centres undefined)	ABHD5-PLIN5 inh 30, NadD inh 32 | NadD conf inactive
COc1cccc([C@@H]2NC(=O)C/C=C/[C@H](C)[C@H](c3cccc(OC)c3)NC(=O)C/C=C/[C@@H]2C)c1	none (no result: core dimer inh, ABHD5-PLIN5 inh, NadD inh)
N#CCC[C@H]1CC[C@]2(CCCN(c3ccccc3)C2)O1	none (no result: core dimer inh, ABHD5-PLIN5 inh, NadD inh)
Cc1ccc(Cl)cc1N1CCN(C(=O)c2cc3c(=O)[nH]c4ccccc4c3n2C)CC1	NadD inh 32.3 | NadD conf inactive
Cc1ccc(C(C)(C)C)cc1S(=O)(=O)N1CCC(C(=O)N2CCN(c3ccc(O)cc3)CC2)CC1	NadD inh 67.0 (no result: core dimer inh) | NadD conf inactive
Cc1cc(C(=O)N/N=C/c2ccc(-c3cccc([N+](=O)[O-])c3)o2)n[nH]1	none
Cc1cc(C(=O)N/N=C/c2ccc(-c3ccc([N+](=O)[O-])cc3Cl)o2)n[nH]1	NadD inh 40 | NadD conf inactive
CC(C)C[C@H]1CN([C@@H](Cc2ccc(O)cc2)CN2CCC[C@@H]2CN2C(=S)NC[C@@H]2Cc2ccccc2)C(=S)N1CCc1ccccc1	NadD inh 32 (no result: core dimer inh) | NadD conf inactive
N=c1c(C(=O)NCc2ccco2)cc2c(=O)n3ccccc3nc2n1Cc1ccccc1	core dimer inh 65.2, NadD inh 31.6 | NadD conf inactive
O=C(Nc1nc(-c2ccccn2)cs1)c1ccc(-c2ccccc2F)o1	NadD inh 40 (no result: core dimer inh) | NadD conf inactive
NC(=O)c1ccc(NC(=O)COC(=O)c2cc3c(s2)CCC3)cc1	none (no result: core dimer inh)
Cc1ccc(CNC(=O)c2cc3c(=O)n4ccccc4nc3n(Cc3ccco3)c2=N)cc1	ABHD5-PLIN5 inh 30.2, NadD inh 40.5 | NadD conf inactive
CCOC(=O)[C@]12CCCCC/C=C\1N(CCc1ccc(Cl)cc1)C(=O)[C@H]2CC(=O)N1CCSCC1	none (no result: core dimer inh, ABHD5-PLIN5 inh, NadD inh)
CC(C)Cn1c(-c2csc3ccccc23)n[nH]c1=S	NadD inh 34.4 | NadD conf inactive
COc1ccc(CNC(=O)c2cc3c(=O)n4ccccc4nc3n(Cc3cccnc3)c2=N)cc1	none
Oc1ccc(C[C@H]2CNC(=S)N2C[C@H]2CCCN2C[C@H](Cc2ccccc2)N2C[C@H](Cc3ccccc3)N(CC3CCCCC3)C2=S)cc1	NadD inh 39 (no result: core dimer inh) | NadD conf inactive
CC(C)(C)NC(=O)C(C1CC1)n1c(=O)c(-c2cc3ccccc3[nH]2)nc2ccccc21 (centres undefined)	none (no result: core dimer inh, NadD inh)
CC(=O)c1sc2nc(-c3ccco3)ccc2c1N	none
CCNc1ccc(Br)cc(C(=O)/C=C/c2ccc(Cl)cc2)c1=O	ABHD5-PLIN5 inh 27, NadD inh 44 (no result: rCAG binder) | NadD conf inactive
COc1ccc(C(C)(C)C)cc1N1C(=O)[C@@H]2CSCCS(=O)(=O)N2C1=O	none (no result: core dimer inh, ABHD5-PLIN5 inh, NadD inh)
CCN(CC)C(=O)CC[C@H]1CC[C@]2(CCCN(S(C)(=O)=O)C2)O1	none (no result: core dimer inh, ABHD5-PLIN5 inh, NadD inh)
O=C(Nc1ccccc1C(=O)O)c1cccc(F)c1	none
C=CCn1c(=NC(=O)c2sc3ccccc3c2Cl)sc2cc(S(N)(=O)=O)ccc21	NadD inh 35.9 (no result: rCAG binder) | NadD conf inactive
Fc1c(F)c(F)c(N/N=C/c2c[nH]c3ccccc23)c(F)c1F	none
CN(C(=O)CN1C(=O)S/C(=C\c2ccc(F)cc2)C1=O)C1CCS(=O)(=O)C1 (centres undefined)	none
O=C(Nc1c(F)c(F)c(F)c(F)c1F)OC[C@@H]1CSCCS(=O)(=O)N1	none (no result: core dimer inh, ABHD5-PLIN5 inh, NadD inh)
COc1ccccc1Nc1nc(-c2sc(NC(=O)c3ccco3)nc2C)cs1	none
O=C(CSc1nc2c(cnn2-c2ccccc2)c(=O)[nH]1)N1CCCCC1	none
CC(=O)C1=C(C)N(Cc2ccc(Br)cc2)C(=S)NC1c1cccc(Cl)c1 (centres undefined)	none (no result: core dimer inh, ABHD5-PLIN5 inh, NadD inh)
CCN1CCCCC(NC(=O)c2ccc(F)c(F)c2)C1=O (centres undefined)	none (no result: core dimer inh, ABHD5-PLIN5 inh, NadD inh)
O=C(Nc1ccc(-c2csc(Nc3ccc(Cl)cc3)n2)cc1)c1cc([N+](=O)[O-])cc(C(F)(F)F)c1	NadD inh 43 | NadD conf inactive
O=C(Nc1ccccc1)c1nc[nH]c1C(=O)NCCN(CCNC(=O)c1[nH]cnc1C(=O)Nc1ccccc1)CCNC(=O)c1[nH]cnc1C(=O)Nc1ccccc1	NadD inh 57 (no result: core dimer inh) | NadD conf inactive
COCCn1c(-c2ccc(-c3ccc([N+](=O)[O-])cc3Br)o2)nc2c1c(=O)[nH]c(=O)n2CC(C)C	NadD inh 44 | NadD conf inactive
COc1ccc(S(=O)(=O)NNS(=O)(=O)c2ccc(OC)c(OC)c2)cc1OC	none (no result: rCAG binder, core dimer inh)
CCn1c(SCC(=O)Nc2nc(-c3ccc(C)cc3)cs2)nnc1-c1ccccc1	none
Cc1nc(N2CCN(S(=O)(=O)c3ccccc3)CC2)c2cc(-c3ccccc3)sc2n1	NadD inh 41.4 | NadD conf inactive
O=C(NCCc1ccccc1F)c1cc2ccccn2n1	none (no result: core dimer inh, ABHD5-PLIN5 inh, NadD inh)
C[C@@H]1CN([C@@H](C)CO)C(=O)CCCn2nncc2CO[C@H]1CN(C)CC1CC1	none (no result: core dimer inh, ABHD5-PLIN5 inh, NadD inh)
C/C(=N\Nc1ccc(S(=O)(=O)Nc2ccccc2)cc1[N+](=O)[O-])c1ccc(N2CCOCC2)cc1	NadD inh 42.2 | NadD conf inactive
N#C/C(=C/c1ccc(-c2ccccc2)o1)c1nc(-c2cccs2)cs1	none
CCOc1ccccc1/C=C\c1nc(O)c([N+](=O)[O-])c(=O)[nH]1	none
COC(=O)[C@]12C[C@H](CC(=O)N3CCCCC3)C(=O)N(Cc3ccc(Cl)cc3Cl)C1=C[C@H](C1CCCC1)O[C@@H]2C	none (no result: core dimer inh, ABHD5-PLIN5 inh, NadD inh)
